Calls of active or inactive are those of the source.
Key:
Type in all cases: functional, organism-based
[1] = tested on: Bacillus subtilis; assay: Antibacterial activity against Bacillus subtilis 2 to 10 ug/L after 24 hrs by Stephenson-Wetham medium disc diffusion method in absence of amino acids
Procedure, shortened: (§1)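 Agar diffusion. Sterile 6 mm paper disks carrying different amounts of compound were placed on Stephenson–Wetham agar (20 g/L agar) pre-seeded with the indicator bacterium. Amounts matched those of the liquid test. After 24 h at 37 °C, the diameter of the growth-inhibition zone was measured.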

[2] = tested on: Escherichia coli; assay: Antibacterial activity against Escherichia coli 2 to 10 ug/L after 24 hrs by Stephenson-Wetham medium disc diffusion method; procedure, shortened: as §1
[3] = tested on: Listeria innocua; assay: Antibacterial activity against Listeria innocua 2 to 10 ug/L after 24 hrs by microdilution method
[4] = tested on: Listeria innocua; assay: Antibacterial activity against Listeria innocua 2 to 10 ug/L after 24 hrs by Stephenson-Wetham medium disc diffusion method in absence of amino acids; procedure, shortened: as §1
[5] = tested on: Pseudomonas aeruginosa; assay: Antibacterial activity against Pseudomonas aeruginosa 2 to 10 ug/L after 24 hrs by Stephenson-Wetham medium disc diffusion method; procedure, shortened: as §1
[6] = tested on: Bacillus subtilis; assay: Antibacterial activity against Bacillus subtilis 2 to 10 ug/L after 24 hrs by Stephenson-Wetham medium disc diffusion method; procedure, shortened: as §1
[7] = tested on: Listeria innocua; assay: Antibacterial activity against Listeria innocua 2 to 10 ug/L after 24 hrs by Stephenson-Wetham medium disc diffusion method; procedure, shortened: as §1
[8] = tested on: Bacillus subtilis; assay: Antibacterial activity against Bacillus subtilis 2 to 10 ug/L after 24 hrs by microdilution method
[9] = tested on: Pseudomonas aeruginosa; assay: Antibacterial activity against Pseudomonas aeruginosa 2 to 10 ug/L after 24 hrs by Stephenson-Wetham medium disc diffusion method in absence of amino acids; procedure, shortened: as §1
[10] = tested on: Escherichia coli; assay: Antibacterial activity against Escherichia coli 2 to 10 ug/L after 24 hrs by Stephenson-Wetham medium disc diffusion method in absence of amino acids; procedure, shortened: as §1
[11] = tested on: Escherichia coli; assay: Antibacterial activity against Escherichia coli 2 to 10 ug/L after 24 hrs by microdilution method
[12] = tested on: Pseudomonas aeruginosa; assay: Antibacterial activity against Pseudomonas aeruginosa 2 to 10 ug/L after 24 hrs by microdilution method
[13] = tested on: Candida albicans; assay: Antifungal activity against Candida albicans at 3.5 to 1050 ug/L after 24 hrs by YNB medium disc diffusion method in absence of amino acids
Procedure, shortened: (§2)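 Disk diffusion on yeast-seeded agar plates (20 g/L agar added), either malt extract medium or YNB without amino acids. Sterile 6 mm paper disks held varying amounts of compound, matching the liquid-assay concentrations. The growth-inhibition zone diameter was measured after 24 h at 28 °C.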

[14] = tested on: Candida albicans; assay: Antifungal activity against Candida albicans at 3.5 to 1050 ug/L after 24 hrs by microdilution method
Procedure, shortened: (§3)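 Yeast microdilution in 24-well plates. Wells were seeded at OD600 0.1 and grown aerobically with the compound (range as in the assay line) for 24 h at 28 °C with agitation. Growth was read as OD600. Runs were in triplicate in YPD, malt extract (20 g/L), RPMI 1640, and YNB without amino acids.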

[15] = tested on: Saccharomyces cerevisiae; assay: Antifungal activity against Saccharomyces cerevisiae at 3.5 to 1050 ug/L after 24 hrs by malt extract medium disc diffusion method; procedure, shortened: as §2
[16] = tested on: Nakaseomyces glabratus; assay: Antifungal activity against Candida glabrata at 3.5 to 1050 ug/L after 24 hrs by microdilution method; procedure, shortened: as §3
[17] = tested on: Saccharomyces cerevisiae; assay: Antifungal activity against Saccharomyces cerevisiae at 3.5 to 1050 ug/L after 24 hrs by YNB medium disc diffusion method in absence of amino acids; procedure, shortened: as §2
[18] = tested on: Nakaseomyces glabratus; assay: Antifungal activity against Candida glabrata at 3.5 to 1050 ug/L after 24 hrs by malt extract medium disc diffusion method; procedure, shortened: as §2
[19] = tested on: Nakaseomyces glabratus; assay: Antifungal activity against Candida glabrata at 3.5 to 1050 ug/L after 24 hrs by YNB medium disc diffusion method in absence of amino acids; procedure, shortened: as §2
[20] = tested on: Saccharomyces cerevisiae; assay: Antifungal activity against Saccharomyces cerevisiae at 3.5 to 1050 ug/L after 24 hrs by microdilution method; procedure, shortened: as §3
[21] = tested on: Candida albicans; assay: Antifungal activity against Candida albicans at 3.5 to 1050 ug/L after 24 hrs by malt extract medium disc diffusion method; procedure, shortened: as §2

Measured: Activity

C[C@H](N)C(=O)N[C@@H](CC(=O)O)C(=O)N[C@@H](/C=C\CP(=O)(O)O)C(=O)O
not listed: [13] | [14] | [15] | [16] | [17] | [18] | [19] | [20] | [21]
inactive: all other assays above

N=C(N)NCCC[C@H](N)C(=O)N[C@@H](/C=C\CP(=O)(O)O)C(=O)O
inactive: [13] | [14] | [15] | [16] | [17] | [18] | [19] | [20] | [21]

Reference: ChEMBL document CHEMBL2413044, “Synthesis and biological evaluation of potential threonine synthase inhibitors: Rhizocticin A and Plumbemycin A” (Bioorg Med Chem, 2013)
